Bioassay records: PubChem BioAssay, several laboratories
Compounds with a hit are over-represented: about 2.2% of the library has one in this group of screens.
Diaphorase inh: diaphorase inhibitors and chemical oxidizers, primary screen, counter-screen for diaphorase-coupled primary assays, biochemical, uHTS, resorufin fluorescence. diaphorase resazurin-to-resorufin fluorescence, NADH, 16 min; bacterial (C. kluyveri) enzyme, not human. inhibition, % at 20 µM. hit rate 0.69% among 190,000. AID 1217, 2008;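 active = primary screen inhibition at 20 µM above a set limit, cut at about 50% in these data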;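 note: plate controls were DMSO with full reaction for no effect and wells lacking NADH for full effect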
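material = Clostridium kluyveri diaphorase enzyme | amount = 0.14 U/mL diaphorase, enzyme working solution | schedule = incubation 16 min, room temperature | detection = fluorescence of resorufin formed from resazurin, Ex 544/Em 590 nm | benchmarks = positive control minus NADH, DMSO neutral control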
Diaph act CS: compounds boosting diaphorase resazurin reduction – biochemical, uHTS, resorufin fluorescence, counter-screen for diaphorase-coupled primary assays, primary screen | activation factor at 20 µM | AID 1229, 2008 | hit rate 0.005% among 190,000 | Diaphorase/resazurin coupled assay, 16 min; active compounds read high; 1 = vehicle wells, 0 = NADH-free wells;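 active = diaphorase activity raised at least twofold by the compound at 20 µM; inactive = activation factor below 2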
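Test system: Clostridium kluyveri diaphorase, purified enzyme; input: enzyme 0.07 U/mL final; buffer or medium: 50 mM HEPES pH 7.4 with 4.542 mM MgCl2, 0.005% Tween 20; also added: 0.114 mM NADH and 0.1 mM resazurin, final amounts; schedule: 16 min enzyme reaction, ambient temperature; technique: fluorescence of resorufin, 544 nm excitation, 590 nm emission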
PMI activator: activators of human PMI, primary screen, biochemical, fluorescence intensity, near-Km mannose 6-phosphate; Mannose-6-phosphate isomerase (Homo sapiens), P34949; purified human PMI, coupled resazurin fluorescence, 20 min; active compounds read high; 1 = vehicle control, 0 substrate-free wells; activation factor at 20 µM; hit rate 0.005% among 190,000;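 active = activation factor of 2 or more at 20 µM, relative to plate controls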
Target sequence (P34949 whole entry, looked up): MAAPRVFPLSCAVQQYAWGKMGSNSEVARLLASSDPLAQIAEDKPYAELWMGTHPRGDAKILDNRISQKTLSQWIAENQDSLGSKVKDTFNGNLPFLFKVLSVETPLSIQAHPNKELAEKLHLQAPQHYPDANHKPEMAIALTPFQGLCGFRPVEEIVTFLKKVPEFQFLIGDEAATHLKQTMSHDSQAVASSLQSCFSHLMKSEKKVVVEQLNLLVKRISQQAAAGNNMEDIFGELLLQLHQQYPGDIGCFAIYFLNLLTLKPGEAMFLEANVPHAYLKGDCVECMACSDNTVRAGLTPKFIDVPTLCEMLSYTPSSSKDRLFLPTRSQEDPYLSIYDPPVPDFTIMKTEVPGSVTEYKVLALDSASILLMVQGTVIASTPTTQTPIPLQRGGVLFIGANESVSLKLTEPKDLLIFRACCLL
PMI act hi M6P: human PMI activators, high substrate, primary screen, biochemical, fluorescence intensity, near-saturating mannose 6-phosphate; coupled PMI enzyme assay, resazurin fluorescence, 20 min; active compounds read high; 1 = untreated enzyme, 0 = substrate-free blank; activation factor at 20 µM; hit rate 0.34% among 190,000; AID 1216, 2008;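 active = activation factor of 2 or more at 20 µM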
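test system = human PMI in coupled enzyme assay | medium = HEPES-buffered pH 7.4 with magnesium and detergent | also added = 1.0 mM mannose-6-phosphate substrate with 0.22 mM NADP+ | compound = 20 µM single dose | times = 20 min incubation at room temperature | measured by = resorufin fluorescence (Ex 544/Em 590 nm) from resazurin via diaphorase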
ROMK primary: ROMK potassium channel modulators, primary screen, cell-based, thallium flux, MLSMR library; ATP-sensitive inward rectifier potassium channel 1 (Homo sapiens), P48048; Tet-inducible ROMK, thallium flux fluorescence; actives lie on both sides; B-score at 10 µM; hit rate 2% among 130,000; AID 1918, 2009;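 active = signal ratio slope over the read window, or its plate-corrected B-score, at least 3 SD from the plate mean, either direction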;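 note: B-score of the F/F0 ratio slope over 7 to 12 s after thallium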
G6PDH CS: L. mesenteroides G6PDH inhibitors, counter-screen for G6PDH-coupled screening assays, biochemical, Leuconostoc mesenteroides enzyme; Purified L. mesenteroides G6PDH, diaphorase/resazurin coupled fluorescence, 45 min; inhibition, % at 5 µM; hit rate 0.12% among 200,000; AID 1020, 2008; in the data active = inhibition above about 50%
Starred values were filed as active, the others as inactive; x = no result given.

SMILES	Diaphorase inh	Diaph act CS	PMI activator	PMI act hi M6P	ROMK primary	G6PDH CS
Clc1ccccc1OCCCCn1ccnc1	11.2	0.9	0.9	0.9	-0.355	14.3
O=c1ccc2ccc(Oc3ccc(Cl)cc3[N+](=O)[O-])cc2o1	21.3	0.8	1	1	0.819	-1.2
COc1cc2c(cc1OC)CN(Cc1cc(=O)oc3cc(C)c(C)cc13)CC2	21.7	0.8	1.5	2.2*	-0.869	2.8
N#Cc1c(N)nc2c3c(sc(=N)c2c1N)NC(=O)CC3c1c(F)cccc1Cl (centres undefined)	52.8*	0.5	1	1	x	-1.7
O=C(NCc1ccco1)C(=O)NCC1OCCN1S(=O)(=O)c1cc(F)ccc1F (centres undefined)	x	x	x	x	0.697	x
CCOc1ccc(NC(=O)CC(NCc2ccccn2)C(=O)O)cc1 (centres undefined)	12.7	0.9	0.9	0.7	0.15	24.3
CCOc1ccc(C(c2c(NC(=O)c3ccccc3)sc(C)c2C)N2CCN(CCO)CC2)cc1 (centres undefined)	12.3	0.9	0.8	1	-1.54	12.9
CC1CC(=O)Nc2ccccc2N1S(=O)(=O)c1ccc(F)cc1F (centres undefined)	x	x	x	x	0.0116	x
Cc1ccc(C(C[N+](=O)[O-])c2c(-c3ccccc3O)[nH][nH]c2=O)cc1 (centres undefined)	8.8	0.9	0.9	1	-1.5	15.2
CCCc1nc(C(C)(C)O)c(C(=O)O)n1Cc1ccc(-c2ccccc2-c2nn[nH]n2)cc1	14.2	0.9	1.1	1.1	x	6.8
COc1cccc(C2=Nn3c(nnc3-c3ccccc3O)SC2)c1	6.9	0.9	1	1	x	-44.4
Cc1ccc(C2=N/C(=C\c3c(C)nn(-c4ccccc4)c3N3CCCC3)C(=O)O2)cc1	13.3	0.9	1.1	1	-0.621	-3.6
Cc1nn(-c2ccccc2)c(=S)c2ccccc12	4.1	1	1	1	x	3.4
COc1cc(/C=N/NC(=O)COc2ccccc2C)ccc1OC(=O)c1cccs1	21.6	0.8	0.9	0.9	x	3.1
N/C(COc1ncn(-c2ccccc2)n1)=N\S(=O)(=O)c1ccc(Cl)cc1Cl	60.9*	0.4	0.9	0.9	-0.721	12.4
O=C(O)CCCn1c(=S)[nH]c2c(sc3ccc([N+](=O)[O-])cc32)c1=O	83.5*	0.2	1	1.1	-0.813	-3.8
O=c1c2sc3ccccc3c2[nH]c(=S)n1CCN1CCOCC1	55.6*	0.4	0.8	0.9	1.9	0.5
N#Cc1cccc(NC(=O)CSc2ccc3c4c(cccc24)C(=O)c2ccccc2-3)c1	-3.3	1	0.9	1	-4.18*	-4.6
CCC1(C)Cc2nc3sc(C(=O)O)c(N)c3cc2CO1 (centres undefined)	21.3	0.8	1.5	2.2*	x	11.8
CCn1c2ccccc2c2nnc(SCc3cc(=O)n4ccsc4n3)nc21	77.2*	0.2	0.9	0.9	x	2.3
CCOc1ccc(/C=N/n2cnnc2)cc1	18.5	0.8	0.2	0.9	x	-6.2
S=c1nc(-c2ccccc2)[nH]c2ccccc12	65.5*	0.3	1	1.1	7.33*	-0.6
N#Cc1c(N2CCCC(O)C2)nc(N)c2c(N)nc3c(c12)CC(=O)N3C12CC3CC(CC(C3)C1)C2 (centres undefined)	55.4*	0.4	0.4	0.4	x	49.7
CCc1ccc2c(CN3CCc4cc(OC)c(OC)cc4C3)cc(=O)oc2c1	10.1	0.9	1.5	2.2*	-1.08	10.4
CCN(CC)S(=O)(=O)c1cccc(C(=O)N/N=C/c2ccc(O)c(O)c2O)c1	80.1*	0.2	0.2	0.4	x	9.7
SMILES	Diaphorase inh	Diaph act CS	PMI activator	PMI act hi M6P	ROMK primary	G6PDH CS
Cc1oc(-c2cccc3ccccc23)nc1CN1CCC[C@H]1CO	3.1	1	1	1	-1.54	6.0
CCC(=O)c1ccc(/C=C/c2nc3ccccc3n2C)o1	10.1	0.9	1.3	1.2	0.00479	12.2
CN(C)/C=N/c1c(C#N)cnn1-c1ccccc1	11.7	0.9	1.1	1	0.0824	-0.1
CCCCC1NC(=S)N(C2CCCCC2)C1=O (centres undefined)	2.3	1	1	1.1	-0.589	11.5
O=C(c1ccccc1)c1ccc2nc(-c3ccco3)c(-c3ccco3)nc2c1	74.2*	0.3	1.4	1.1	-0.0404	21.1
O=C1NC2(CCC3(CC2)OCCO3)NN1c1ccc(Cl)cc1	0.5	1	1.8	2.7*	x	3.2
O=C(NNC(=S)Nc1cccc(C(F)(F)F)c1)c1ccc(Cl)cc1Cl	13.6	0.9	1.1	1.2	x	-2.8
COc1cc(NC(=O)c2ccc3c(c2)OCCO3)ccc1NC(=O)c1cccs1	13.7	0.9	1	1	-0.524	20.9
CC(C)(C)c1nc2cc(Cl)c([N+](=O)[O-])cc2o1	-3.0	1	1	1	-0.147	7.5
CC1Cc2ccccc2N1C(=S)NC(=O)C1(C)CC1(Cl)Cl (centres undefined)	0.1	1	1	1.1	13.4*	3.2
CC(=O)N/N=C/c1c(C)[nH]n(-c2ccccc2)c1=O	55.8*	0.4	0.7	0.9	x	18.4
Nc1nc(=S)[nH]c2c1C1(CCCCC1)Cc1ccccc1-2	53.2*	0.5	0.9	1	-0.0207	-8.2
CN=c1scc(-c2ccccc2F)n1/N=C/c1ccc(O)c(O)c1O	68.1*	0.3	0.3	0.3	-0.0957	5.1
CCCNC(=O)Cn1nc(C(F)(F)F)cc1C	x	x	x	x	0.109	10.6
COCC1CCCN(Cc2cn(-c3ccccc3F)nc2-c2cc(C)sc2C)C1 (centres undefined)	-6.4	1.1	1	1	-2.52	10.4
CCc1ccc2oc(-c3ccc(OC)cc3)cc(=Nc3cccc(C(=O)O)c3)c2c1	16.0	0.8	1	0.8	2.27*	0.0
Cc1ccc(C)c(N/N=C2\CCCNC2=O)c1	18.0	0.8	1.8	2.5*	-0.666	-5.0
